B1: tRNA (parent)
chain: CUCUCGGUAGCCAAGUUGGUUUAAGGCGCAAGACUUUAAUUUAUCACUACGAAAUCUUGAGAUCGGGCGUUCGACUCGCCCCCGGGAGAUUUUUUCCUCGAGCAA

Variants at the floor of the assay were thinned out.

Variants of B1 are the subject of this series. In words: nonsense suppression (GFP-seq) (ratio to wild type); higher = more function; SUP4oc tRNA, yeast GFP reporter sort-seq. Summed up:
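Each variant's nonsense suppression (GFPSEQ) is a cell-share-weighted bin median GFP/RFP relative to the unmutated parent tRNA. Yeast with genome-integrated tRNA variants from a ~3% random-mutation library, a galactose-driven GFP ochre reporter and RFP were grown in raffinose/galactose medium with 80 mg/L adenine, then sorted into GFP/RFP bins for Illumina sequencing. Variants needed ≥100 reads and ≥30 cells.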
For G61A C80U, the nonsense suppression was 0.232.

In the case of G61C C80U, the nonsense suppression amounted to 0.731.

For the variant A60C G85C, the nonsense suppression worked out at 0.0595.

For C64G U70C G84U, the nonsense suppression was ≤ 0.026.

As to G61A G73A, the nonsense suppression worked out at 0.202.

Take G61U U76C: the nonsense suppression was found to be 0.911.

Consider A60G A89U, for which the nonsense suppression is 0.0291.

With G66A G73A, the nonsense suppression was 0.182.

In the case of A62G U63C G66A, the nonsense suppression is ≤ 0.026.

Consider G66A G78A, for which the nonsense suppression came to 0.0402.

C68G G69A: the nonsense suppression is ≤ 0.026.

Turning to U63A C72U, the nonsense suppression was determined as 0.133.

G61C A87U: the nonsense suppression was 0.3.

As for G61C A87C, the nonsense suppression worked out at 0.0361.

As for G61C A87G, the nonsense suppression was determined as 0.247.

As for G61C A74U C83G, the nonsense suppression was ≤ 0.026.

On to G61A G65C G69A C80U, for which the nonsense suppression was ≤ 0.026.

Regarding G73A U76C, the nonsense suppression is 0.682.

For the variant G73A U76A, the nonsense suppression was 0.0803.

A60G U71C: the nonsense suppression was 0.0362.

Regarding A62U G84C, the nonsense suppression was found to be 0.0347.

For the variant G73A G85A, the nonsense suppression was found to be 1.03.

Turning to G73A G85U, the nonsense suppression is 0.285.

Turning to G67C C83A, the nonsense suppression is ≤ 0.026.

G69A C82G: the nonsense suppression is ≤ 0.026.

As for G73A G88U, the nonsense suppression was determined as 0.0757.

Consider G73A G88A, for which the nonsense suppression was 0.0281.

A60U G65U A74C C82A: the nonsense suppression was ≤ 0.026.

As to A60C G61U, the nonsense suppression amounted to 0.768.

As for U71C C77G G84A, the nonsense suppression is ≤ 0.026.

On to U63G C80U, for which the nonsense suppression was ≤ 0.026.

On to G66C G69C G73C G84C, for which the nonsense suppression is ≤ 0.026.

In the case of G65U G84U, the nonsense suppression was ≤ 0.026.

For the variant A62U U71G, the nonsense suppression was ≤ 0.026.

Take U63G U76C: the nonsense suppression turned out to be 0.0764.

In the case of U63G U76A, the nonsense suppression was 0.433.

Take G66C G78A: the nonsense suppression worked out at 0.0452.

A62U G67U G69U: the nonsense suppression is ≤ 0.026.

U63A C82U: the nonsense suppression was found to be 0.178.

A62C G85A: the nonsense suppression is ≤ 0.026.

Turning to C72U G85U, the nonsense suppression came to 0.0294.

With A60U G78C G85A, the nonsense suppression was determined as 1.16.

A62C G78A: the nonsense suppression was ≤ 0.026.

In the case of U63G U71C, the nonsense suppression was determined as 0.028.

Take G61C G78U: the nonsense suppression stood at 0.13.

Consider U71G C77A C79U A87U, for which the nonsense suppression was ≤ 0.026.

As to C75A C79U, the nonsense suppression was 1.21.

With G61A C83A, the nonsense suppression turned out to be 0.0363.

Turning to U70C C75U, the nonsense suppression was ≤ 0.026.

As for A60G C64G, the nonsense suppression is ≤ 0.026.

As to G67A G84U, the nonsense suppression is 0.0504.

Consider C75U U76G, for which the nonsense suppression was determined as 0.172.

With U63G A89G, the nonsense suppression amounted to 0.0674.

A60G: the nonsense suppression is 1.14.

On to A60U, for which the nonsense suppression amounted to 0.984.

Turning to C72A G85C, the nonsense suppression is ≤ 0.026.

As for G67A C80U, the nonsense suppression is 0.0261.

With G61C U76C, the nonsense suppression turned out to be 0.23.

Take U63A C75G U76C: the nonsense suppression was 1.19.

Regarding G65C G66C U76C, the nonsense suppression is 0.793.

In the case of G69U U71G, the nonsense suppression is ≤ 0.026.

For C75A A87G, the nonsense suppression came to 0.839.

For the variant G61A A87G, the nonsense suppression stood at 0.197.

With G61A A87U, the nonsense suppression amounted to 0.181.

With A62G G67A, the nonsense suppression is ≤ 0.026.

With G61U A62U, the nonsense suppression was 0.0397.

Take G69U C72G: the nonsense suppression is ≤ 0.026.

With A62G C75U C83A, the nonsense suppression was ≤ 0.026.

A60U C68U: the nonsense suppression was determined as 1.1.

As to G61C C68U, the nonsense suppression was 0.633.

In the case of U70C G78A, the nonsense suppression turned out to be 0.0308.

On to A74U C79U, for which the nonsense suppression came to 0.0357.

Turning to U70G C82G, the nonsense suppression was ≤ 0.026.

U70G C75U: the nonsense suppression was ≤ 0.026.

On to C64U U71G, for which the nonsense suppression was ≤ 0.026.

With C64G G85C, the nonsense suppression is ≤ 0.026.

On to U70A U76G, for which the nonsense suppression worked out at 0.183.

In the case of G67U C79G, the nonsense suppression is 0.768.

As to G61A A62U, the nonsense suppression worked out at 0.311.

As for G61A A62C, the nonsense suppression was found to be 0.0863.

Turning to G61A C75U, the nonsense suppression was 0.923.

G61A C75A: the nonsense suppression was found to be 0.842.

Turning to C72U G73C C79G, the nonsense suppression is ≤ 0.026.

On to G61A C64G, for which the nonsense suppression was found to be 0.0404.

Turning to C72U G78A, the nonsense suppression was 0.0322.

Consider G61A G69A, for which the nonsense suppression worked out at 0.0276.

In the case of G61A G69C, the nonsense suppression was determined as 0.0625.

A74G C75A G86C: the nonsense suppression is ≤ 0.026.

As to G61A C72U, the nonsense suppression turned out to be 0.0666.

As for G61A C72A, the nonsense suppression was found to be 0.0325.

As to G65A C75A, the nonsense suppression came out at 0.109.

Consider C64G G66U A87G, for which the nonsense suppression is ≤ 0.026.

Turning to G61U G78U, the nonsense suppression stood at 0.165.

In the case of C68A C77A, the nonsense suppression was ≤ 0.026.

Take U63C G85A: the nonsense suppression worked out at 1.06.

On to G61C U71C, for which the nonsense suppression was determined as 0.061.

On to G67A U76G G78A, for which the nonsense suppression is ≤ 0.026.

For the variant C64G C79A, the nonsense suppression was ≤ 0.026.

Regarding A60U U63G, the nonsense suppression was determined as 0.789.

As to U63C G73A, the nonsense suppression turned out to be 0.11.

With C75A C82A, the nonsense suppression is 0.217.

For A60G A74G, the nonsense suppression came out at 0.0684.

Turning to A60G A74C, the nonsense suppression amounted to 0.0318.

On to G61C G73A, for which the nonsense suppression came to 0.213.

Take G73A: the nonsense suppression amounted to 1.12.

Turning to G61A C68G, the nonsense suppression came out at 0.0366.

As for G61A C68U, the nonsense suppression turned out to be 0.609.

In the case of A60U A62G, the nonsense suppression worked out at 0.112.

On to G67C C81A, for which the nonsense suppression is ≤ 0.026.

For U63A G66U U71A A87G, the nonsense suppression was ≤ 0.026.

On to G69C G88U, for which the nonsense suppression was ≤ 0.026.

For U63A G86U, the nonsense suppression amounted to 0.0573.

Turning to G61A U63C, the nonsense suppression stood at 0.728.

On to G61A U63G, for which the nonsense suppression turned out to be 0.227.

For G61A U63A, the nonsense suppression amounted to 0.304.

With C75A C80G, the nonsense suppression is ≤ 0.026.

Turning to C75A C80U, the nonsense suppression came to 1.01.

For the variant G67C U70G, the nonsense suppression was ≤ 0.026.

C75U G85U: the nonsense suppression worked out at 1.12.

With C75U G85A, the nonsense suppression worked out at 1.06.

For G61C C81G, the nonsense suppression was found to be 0.248.

In the case of U76A C77A, the nonsense suppression is ≤ 0.026.

For the variant A74C C79U, the nonsense suppression stood at 0.037.

For the variant U63A G67A, the nonsense suppression was ≤ 0.026.

As for U76C C81U, the nonsense suppression amounted to 0.0575.

For G61C G69C C79G G84C, the nonsense suppression was ≤ 0.026.

On to A60U U70C U76C, for which the nonsense suppression was ≤ 0.026.

For the variant G66U C68A G86A, the nonsense suppression was ≤ 0.026.

For the variant G67C C79G, the nonsense suppression was determined as 1.03.

On to A62C C64U G84C, for which the nonsense suppression is ≤ 0.026.

As for U63C C68U, the nonsense suppression is 0.228.

For the variant G61C G84U, the nonsense suppression was found to be 0.199.

Turning to A62G G78U, the nonsense suppression turned out to be 0.0339.

Regarding A60U C81U, the nonsense suppression was found to be 0.818.

Take U76A: the nonsense suppression is ≤ 0.026.

For U76C, the nonsense suppression is 1.

For G61A U76G, the nonsense suppression was found to be 0.0268.

Regarding G61A U76C, the nonsense suppression was found to be 0.775.

As to U63G A87U, the nonsense suppression was found to be 0.0518.

On to A74G G84C, for which the nonsense suppression was ≤ 0.026.

As for G66C G85A, the nonsense suppression is ≤ 0.026.

As to U63G C82U, the nonsense suppression amounted to 0.0882.

Turning to A60G C82A, the nonsense suppression came to 0.0331.

On to C75G G78C, for which the nonsense suppression was found to be 0.361.

For U76C G78A, the nonsense suppression amounted to 0.0382.

Turning to A62C G67A, the nonsense suppression is ≤ 0.026.

Take C68U G85C: the nonsense suppression was ≤ 0.026.

Consider G61U, for which the nonsense suppression came out at 1.03.

On to G61C, for which the nonsense suppression came out at 1.14.

For the variant G61A, the nonsense suppression was 0.853.

In the case of G61C G78A C79U, the nonsense suppression is ≤ 0.026.

Turning to G73A G84A, the nonsense suppression came to 0.191.

Regarding G73A G84C, the nonsense suppression turned out to be 0.361.

As for G61C C72G, the nonsense suppression came out at 0.0291.

Turning to G66C C82U, the nonsense suppression was ≤ 0.026.

For the variant C75G G85C, the nonsense suppression stood at 0.191.

As to C75G G85U, the nonsense suppression is 1.12.

As to A60C C79U, the nonsense suppression is 0.14.

Regarding A60C G67A, the nonsense suppression is ≤ 0.026.

As to U76A C79G, the nonsense suppression is ≤ 0.026.

As to U76A C79A, the nonsense suppression was ≤ 0.026.

Consider G67A, for which the nonsense suppression came to 0.188.

In the case of G65C C81G, the nonsense suppression was found to be 1.06.

On to C68U U70C, for which the nonsense suppression came out at 0.0321.

Turning to A60U G67A, the nonsense suppression was found to be 0.0457.

Take C75U G78C: the nonsense suppression amounted to 1.14.

Turning to C75U G78A, the nonsense suppression was 0.9.

These data come from the RNAGym collection of RNA variant scans (doi:10.1101/gad.245936.114).
